According to ChEMBL document CHEMBL1125795, “Substrate analogue renin inhibitors containing replacements of histidine in P2 or isosteres of the amide bond between P3 and P2 sites” (J Med Chem, 1991):

Experiments:
[1] = target: T1, Cathepsin D (Bos taurus, UniProt P80209); experiment: In vitro inhibitory activity against bovine Cathepsin D
T1 sequence (P80209 whole entry): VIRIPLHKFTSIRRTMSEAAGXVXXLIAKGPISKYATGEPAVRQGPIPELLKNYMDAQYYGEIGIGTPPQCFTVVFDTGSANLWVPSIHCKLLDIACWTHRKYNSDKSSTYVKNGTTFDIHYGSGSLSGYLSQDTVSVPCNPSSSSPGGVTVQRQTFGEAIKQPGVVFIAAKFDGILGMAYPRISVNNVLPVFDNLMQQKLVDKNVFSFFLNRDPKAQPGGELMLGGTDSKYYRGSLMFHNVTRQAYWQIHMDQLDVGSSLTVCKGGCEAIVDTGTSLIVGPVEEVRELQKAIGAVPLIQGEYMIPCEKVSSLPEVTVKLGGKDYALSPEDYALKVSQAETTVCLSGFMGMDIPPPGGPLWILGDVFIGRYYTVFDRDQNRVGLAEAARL
Outline: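 Bovine cathepsin D (100 munits) acting on hemoglobin at pH 3.2, 20 min, 37 °C. TCA-soluble peptides released were read by absorbance at 280 nm; IC50 taken as the concentration giving 50% inhibition of peptide liberation.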

[2] = target: Pepsin A (Sus scrofa, UniProt P00791); experiment: In vitro inhibitory activity against porcine Pepsin.
Chain of Pepsin A (P00791 whole entry): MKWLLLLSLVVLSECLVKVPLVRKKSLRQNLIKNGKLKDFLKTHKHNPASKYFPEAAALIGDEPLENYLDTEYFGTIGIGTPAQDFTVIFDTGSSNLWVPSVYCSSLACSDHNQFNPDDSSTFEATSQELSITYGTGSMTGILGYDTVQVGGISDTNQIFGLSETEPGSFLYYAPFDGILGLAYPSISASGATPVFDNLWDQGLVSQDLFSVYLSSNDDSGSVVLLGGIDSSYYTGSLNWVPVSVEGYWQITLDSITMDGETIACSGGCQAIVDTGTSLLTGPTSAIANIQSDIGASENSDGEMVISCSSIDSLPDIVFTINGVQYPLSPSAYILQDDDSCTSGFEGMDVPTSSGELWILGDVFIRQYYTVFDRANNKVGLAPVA
Outline: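 Porcine pepsin (20 units) digesting hemoglobin at pH 1.8, 10 min, 35.5 °C. Released TCA-soluble peptides measured at 280 nm; IC50 is the concentration halving peptide liberation.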

[3] = target: T2, Renin (Homo sapiens, UniProt P00797); experiment: In vitro for inhibitory activity against human renin
T2 sequence (P00797 whole entry): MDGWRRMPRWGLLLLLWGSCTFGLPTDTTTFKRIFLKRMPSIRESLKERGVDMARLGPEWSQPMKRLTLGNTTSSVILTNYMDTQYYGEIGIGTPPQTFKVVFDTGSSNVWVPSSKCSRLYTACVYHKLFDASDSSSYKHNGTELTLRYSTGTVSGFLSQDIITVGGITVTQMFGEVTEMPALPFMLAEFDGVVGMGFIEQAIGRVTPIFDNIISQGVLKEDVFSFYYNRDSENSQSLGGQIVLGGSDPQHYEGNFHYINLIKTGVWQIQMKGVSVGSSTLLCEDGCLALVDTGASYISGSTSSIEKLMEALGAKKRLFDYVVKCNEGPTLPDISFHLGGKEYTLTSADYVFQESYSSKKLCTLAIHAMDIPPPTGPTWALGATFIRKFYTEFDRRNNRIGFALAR
Outline: (§1)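 Endogenous renin and angiotensinogen in human EDTA plasma; incubation mixture of 76 mM maleate pH 5.5, 7.2 mM EDTA, 1% DMSO, 8.3 mM 8-hydroxyquinoline; 2 h at 37 °C, then on ice; angiotensin I measured by radioimmunoassay. At least three inhibitor concentrations bracketing the IC50; IC50 calculated from percent inhibition.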

[4] = Partition coefficient (logP); assay type: physicochemical; details: octanol/water
Outline: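 Octanol/water partition coefficient measured at pH 7.4.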

[5] = Plasma renin activity change in salt depleted cynomolgus monkeys.; assay type: functional, Cercopithecidae
Outline: (§2)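 Cynomolgus monkeys salt-depleted with furosemide 2 mg/kg im daily from 4 days before the experiment; haloperidol 0.3 mg/kg im for sedation on the test day. Conscious chair-restrained animals; systolic pressure by tail-cuff every 5 min, stabilized before dosing. Single oral 30 mg/kg dose, n = 4; PRA from blood samples. Change from T = 0 baseline, mean ± SE.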

[6] = Plasma renin activity change in salt depleted cynomolgus monkeys after 180 minutes, administration of the compound.; assay type: functional, Cercopithecidae; outline: as §2
[7] = target: T2, Renin; experiment: Compound was tested in vitro for inhibitory activity against human renin; outline: as §1

| SMILES | IC50 [1] [nM] | IC50 [2] [nM] | IC50 [3] [nM] | logP [4] | Change [5] [%] | Change [6] [%] | IC50 [7] [nM] |
| --- | --- | --- | --- | --- | --- | --- | --- |
| CC[C@H](C)[C@H](NC(=O)C[C@H](O)[C@H](CC1CCCCC1)NC(=O)[C@H](C)NC(=O)[C@H](Cc1ccccc1)NC(=O)OC(C)(C)C)C(=O)NCc1cnc(C)nc1N | 28 | 950 | 0.53 | – | – | – | – |
| CC[C@H](C)[C@H](NC(=O)[C@@H](C[C@H](O)[C@H](CC(C)C)NC(=O)CNC(=O)[C@H](Cc1ccccc1)NC(=O)OC(C)(C)C)C(C)C)C(=O)NCc1cnc(C)nc1N | 3900 | 1400 | 5.4 | – | – | – | – |
| CC[C@H](C)[C@H](NC(=O)C[C@H](O)[C@@H](CC1CCCCC1)NC(=O)CNC(=O)[C@@H](Cc1ccccc1)NC(=O)OC(C)(C)C)C(=O)NCc1cnc(C)nc1N | 13000 | 38500 | 2.5 | – | – | – | – |
| CC[C@H](C)[C@H](NC(=O)C[C@H](O)[C@H](CC1CCCCC1)NC(=O)CS(=O)(=O)CC(=O)[C@H](Cc1ccccc1)NC(=O)OC(C)(C)C)C(=O)NCc1cnc(C)nc1N | > 10000 | > 10000 | 240 | – | – | – | – |
| CC[C@H](C)[C@H](NC(=O)C[C@H](O)[C@@H](CC1CCCCC1)NC(=O)CNC(=O)[C@@H](Cc1ccccc1)NC(=O)OC(C)(C)C)C(=O)NCc1cccnc1 | 6500 | 40000 | 2.8 | – | – | – | – |
| CC[C@H](C)[C@H](NC(=O)C[C@H](O)[C@@H](CC1CCCCC1)NC(=O)CCNC(=O)[C@@H](Cc1ccccc1)NC(=O)OC(C)(C)C)C(=O)NCc1cnc(C)nc1N | 7900 | 18500 | 1.5 | 2.88 | -25.1 | -21.6 | – |
| CC[C@H](C)[C@H](NC(=O)C[C@H](O)[C@H](CC1CCCCC1)NC(=O)CCNC(=O)[C@H](Cc1ccccc1)NC(=O)N1CCOCC1)C(=O)NCc1cnc(C)nc1N | > 10000 | > 10000 | 0.28 | – | – | – | – |
| CC[C@H](C)[C@H](NC(=O)C[C@H](O)[C@H](CC1CCCCC1)NC(=O)CCNC(=O)[C@H](Cc1ccccc1)NC(=O)N1CCC(N(C)C)CC1)C(=O)NCc1cnc(C)nc1N | 10000 | > 10000 | 0.58 | – | – | – | – |
| CC[C@H](C)[C@H](NC(=O)[C@@H](C[C@H](O)[C@H](CC(C)C)NC(=O)CCNC(=O)[C@H](Cc1ccccc1)NC(=O)OC(C)(C)C)C(C)C)C(=O)NCc1cnc(C)nc1N | 4700 | 830 | 4.1 | – | – | – | – |
| CC[C@H](C)[C@H](NC(=O)C[C@H](O)[C@H](CC1CCCCC1)NC(=O)CSC[C@@H](O)[C@H](Cc1ccccc1)NC(=O)OC(C)(C)C)C(=O)NCc1cnc(C)nc1N | 73000 | > 100000 | 5.5 | – | – | – | – |
| CC[C@H](C)[C@H](NC(=O)[C@@H](C[C@H](O)[C@H](CC(C)C)NC(=O)CCC(=O)[C@H](Cc1ccccc1)NC(=O)OC(C)(C)C)C(C)C)C(=O)NCc1cnc(C)nc1N | 8000 | 12000 | – | – | – | – | 5.1 |
| CC[C@H](C)[C@H](NC(=O)C[C@H](O)[C@H](CC1CCCCC1)NC(=O)C[S+]([O-])CC(=O)[C@H](Cc1ccccc1)NC(=O)OC(C)(C)C)C(=O)NCc1cnc(C)nc1N (stereo not given in full) | > 10000 | > 10000 | 70 | – | – | – | – |
| CC[C@H](C)[C@H](NC(=O)C[C@H](O)[C@H](CC1CCCCC1)NC(=O)CSC[C@H](O)[C@H](Cc1ccccc1)NC(=O)OC(C)(C)C)C(=O)NCc1cnc(C)nc1N | > 100000 | > 100000 | 6.3 | – | – | – | – |
| CC[C@H](C)[C@H](NC(=O)C[C@H](O)[C@H](CC1CCCCC1)NC(=O)CCNC(=O)[C@H](Cc1ccccc1)NC(=O)CCCCCN)C(=O)NCc1cnc(C)nc1N | > 10000 | > 10000 | 4.5 | – | – | – | – |
